Common to all, as to type: functional, cell-based
Experiment [1] has as its system KB. As to the kind of experiment: Cytotoxicity against human KB cells up to 100 uM after 48 hrs by MTT assay. The gist of the method: (§1)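 Cell lines obtained from a provincial disease-control centre. Compounds (HPLC-DAD purity over 95%) dissolved in DMSO and tested against the cells. Viability read by MTT colorimetric assay and expressed as IC50. Doxorubicin HCl served as positive control and compound-free medium as negative control. Each test was run three times.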
(In general: Tetrazolium dyes change colour on reduction, which living cells bring about.)

Experiment [2] has as its system A-375. Put plainly: Cytotoxicity against human A375 cells up to 100 uM after 48 hrs by MTT assay. The gist of the method: as §1
Experiment [3] concerns HepG2. As to the kind of experiment: Cytotoxicity against human HepG2 cells up to 100 uM after 48 hrs by MTT assay. Put shortly:
as §1

Experiment [4] has as its system BGC-823. As to the kind of experiment: Cytotoxicity against human BGC823 cells up to 100 uM after 48 hrs by MTT assay. Put shortly: as §1
A short description of experiment [5]: Cytotoxicity against human GHOST-R5X4 cells after 48 hrs by MTT assay. To be noted: GHOST-R5X4, 48 h. The gist of the method:
as §1

In experiment [6] the test system is KB. Put plainly: Cytotoxicity against human KB cells after 48 hrs by MTT assay. Put shortly: as §1
Experiment [7] has as its system A-375. Put plainly: Cytotoxicity against human A375 cells after 48 hrs by MTT assay. The settings on record: A-375, 48 h. Put shortly:
as §1

Experiment [8] has as its system BGC-823. Put plainly: Cytotoxicity against human BGC823 cells after 48 hrs by MTT assay. To be noted: BGC-823, 48 h. Put shortly: as §1
The subject of experiment [9] is HepG2. As to the kind of experiment: Cytotoxicity against human HepG2 cells after 48 hrs by MTT assay. The settings on record: HepG2, 48 h. Put shortly:
as §1

A further experiment has as its system GHOST-R5X4. Put plainly: Cytotoxicity against human GHOST-R5X4 cells up to 100 uM after 48 hrs by MTT assay. Put shortly:
as §1

Structures are written as SMILES. Structures can show the parent of a compound that is named as a salt. The source made the active and inactive calls. The rule behind the calls is not given here.

Turning to `COc1cccc2c1C(=O)c1ccc3cc(C)cc(O)c3c1C2=O`, the result in the experiment with KB [1], in the experiment with A-375 [2], in the experiment on HepG2 [3] and with BGC-823 [4] was inactive. Besides, half-maximal inhibition in experiment [5] (IC50) required 89 µM.

As to `C[C@@]1(O)Cc2ccc3c(c2C(=O)[C@@H]1O)C(=O)c1cccc(O)c1C3=O`, the outcome with KB [1], in the experiment with A-375 [2], in the experiment on HepG2 [3] and with BGC-823 [4] was inactive. In experiment [5], the IC50 (as a rule, the concentration that inhibits the measured activity by half) was found to be 37.6 µM.

`COC(=O)C(O)C(C)(O)Cc1ccc2c(c1O)C(=O)c1cccc(O)c1C2=O` (centres undefined): the outcome with KB [1] and in the experiment with A-375 [2] was inactive.

For the compound `Cc1cc(O[C@@H]2O[C@@H](C)[C@H](O)[C@@H](O)[C@H]2O)c2c3c(c(O)cc2c1)C(=O)c1c(O)cccc1C3=O`, the result with KB [1] and in the experiment on A-375 [2] was inactive.

`COc1cccc2c1C(=O)c1c(O)c3c(c(O)c1C2=O)C[C@@](O)(C(=O)CO)C[C@@H]3O[C@H]1C[C@H](N)[C@H](O)[C@H](C)O1` [DOXORUBICIN HYDROCHLORIDE]: the IC50 in [5] is 5.73 µM; in the experiment with KB [6], 0.01 µM; in the experiment on A-375 [7] it was 0.73 µM; in the experiment on BGC-823 [8] it was 0.01 µM; with HepG2 [9], 1.11 µM.

With `C[C@H]1O[C@H](O[C@]23C(=O)[C@@H](O)[C@](C)(O)C[C@@]2(O)C=CC2=C3C(=O)c3cccc(O)c3C2=O)CC[C@H]1O` [SAKYOMICIN A], the outcome with GHOST-R5X4, in the experiment on KB [1] and in the experiment on A-375 [2] was inactive. The IC50 turned out to be 15.1 µM with BGC-823 [8] and 34.9 µM in the experiment on HepG2 [9].

For `C[C@H]1O[C@H](O[C@]23C(=O)C[C@](C)(O)C[C@@]2(O)C=CC2=C3C(=O)c3cccc(O)c3C2=O)CC[C@H]1O` [SAKYOMICIN C], the outcome with KB [1] was inactive. The IC50 amounted to 14 µM in [5], 17.5 µM in the experiment on A-375 [7], 11 µM in the experiment on BGC-823 [8] and 17.4 µM in the experiment on HepG2 [9].

Regarding `C[C@]1(O)CC(=O)c2c(ccc3c2C(=O)c2cccc(O)c2C3=O)C1` [TETRANGOMYCIN], the outcome in the experiment with A-375 [2] and with HepG2 [3] was inactive. Further, the IC50 in [5] turned out to be 17.7 µM; in the experiment with KB [6], 23.7 µM; in the experiment with BGC-823 [8], 36.1 µM.
